The values that follow come from ChEMBL document CHEMBL3124809, “Back pocket flexibility provides group II p21-activated kinase (PAK) selectivity for type I 1/2 kinase inhibitors” (J Med Chem, 2014).

Test [1] addresses Serine/threonine-protein kinase PAK 1 (Homo sapiens, UniProt Q13153). Nature of the test: Binding affinity to N-terminal GST-His-tagged recombinant human PAK1 kinase domain expressed in Escherichia coli BL21 using KKRNRRLSVA as sustrate preincubated for 10 mins followed by ATP addition measured after 60 mins by FRET-based Z'Lyte assay.
Test [2] addresses T1, Serine/threonine-protein kinase PAK 4 (Homo sapiens, UniProt O96013). Nature of the test: Binding affinity to N-terminal GST-tagged recombinant human PAK4 kinase domain expressed in Escherichia coli using KKRNRRLSVA as substrate preincubated for 10 mins followed by ATP addition measured after 60 mins by FRET-based Z'Lyte assay.
Target sequence in this assay (O96013 whole entry, the tested form may be a part): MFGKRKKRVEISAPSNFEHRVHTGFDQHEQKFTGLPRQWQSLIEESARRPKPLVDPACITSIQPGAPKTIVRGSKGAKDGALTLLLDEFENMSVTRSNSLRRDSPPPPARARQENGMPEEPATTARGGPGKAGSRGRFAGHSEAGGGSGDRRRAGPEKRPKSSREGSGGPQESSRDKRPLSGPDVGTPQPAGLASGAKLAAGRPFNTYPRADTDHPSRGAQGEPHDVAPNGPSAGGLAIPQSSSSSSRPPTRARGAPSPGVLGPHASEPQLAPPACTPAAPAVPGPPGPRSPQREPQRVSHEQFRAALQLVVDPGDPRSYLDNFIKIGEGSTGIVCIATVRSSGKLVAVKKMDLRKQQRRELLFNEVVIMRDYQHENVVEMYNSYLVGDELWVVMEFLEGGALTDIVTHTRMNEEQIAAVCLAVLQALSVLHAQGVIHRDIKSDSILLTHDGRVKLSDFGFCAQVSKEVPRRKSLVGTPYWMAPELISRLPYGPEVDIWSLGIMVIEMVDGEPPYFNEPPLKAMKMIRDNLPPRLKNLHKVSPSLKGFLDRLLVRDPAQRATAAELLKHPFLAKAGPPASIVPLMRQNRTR
Test [3] addresses T2, Tyrosine-protein kinase JAK3 (Homo sapiens) (UniProt P52333).
T2 sequence (whole entry): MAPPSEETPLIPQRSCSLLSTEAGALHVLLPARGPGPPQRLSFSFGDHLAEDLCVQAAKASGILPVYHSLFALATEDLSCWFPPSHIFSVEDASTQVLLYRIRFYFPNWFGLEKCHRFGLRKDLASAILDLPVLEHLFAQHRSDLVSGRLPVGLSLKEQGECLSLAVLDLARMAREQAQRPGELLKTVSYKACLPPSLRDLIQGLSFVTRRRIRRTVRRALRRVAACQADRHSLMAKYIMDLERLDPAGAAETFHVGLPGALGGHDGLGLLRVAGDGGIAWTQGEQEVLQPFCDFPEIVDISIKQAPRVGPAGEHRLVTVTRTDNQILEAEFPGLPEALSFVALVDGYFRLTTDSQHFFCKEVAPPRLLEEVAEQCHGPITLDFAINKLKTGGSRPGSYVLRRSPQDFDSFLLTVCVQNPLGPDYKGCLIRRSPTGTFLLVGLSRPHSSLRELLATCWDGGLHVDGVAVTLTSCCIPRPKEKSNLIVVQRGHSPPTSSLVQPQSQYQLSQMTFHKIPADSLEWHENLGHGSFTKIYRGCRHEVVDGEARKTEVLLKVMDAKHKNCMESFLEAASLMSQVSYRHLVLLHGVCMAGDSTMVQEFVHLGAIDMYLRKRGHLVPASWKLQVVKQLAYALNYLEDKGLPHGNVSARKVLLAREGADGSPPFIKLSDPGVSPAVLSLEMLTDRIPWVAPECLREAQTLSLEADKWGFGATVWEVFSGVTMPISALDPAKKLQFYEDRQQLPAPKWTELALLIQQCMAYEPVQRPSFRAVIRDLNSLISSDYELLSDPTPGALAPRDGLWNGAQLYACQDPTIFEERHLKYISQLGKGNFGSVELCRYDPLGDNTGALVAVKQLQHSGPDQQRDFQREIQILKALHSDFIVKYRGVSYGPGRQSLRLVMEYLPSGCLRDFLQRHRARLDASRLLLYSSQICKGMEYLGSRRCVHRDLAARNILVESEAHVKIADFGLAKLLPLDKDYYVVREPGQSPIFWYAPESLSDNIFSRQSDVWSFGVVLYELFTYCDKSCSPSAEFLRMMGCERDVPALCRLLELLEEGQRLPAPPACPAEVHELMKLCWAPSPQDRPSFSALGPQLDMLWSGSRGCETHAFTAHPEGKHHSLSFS
Briefly: Inhibition of JAK3 (unknown origin) at 1 uM.

For test [4], the target named is Mitogen-activated protein kinase kinase kinase kinase 4 (Homo sapiens) (UniProt O95819). Briefly: Inhibition of MAP4K4 (unknown origin) at 1 uM.
Test [5] has as its target Mitogen-activated protein kinase kinase kinase kinase 5 (Homo sapiens) (UniProt Q9Y4K4). Briefly: Inhibition of KHS1 (unknown origin) at 1 uM.
In test [6] the target is Mitogen-activated protein kinase kinase kinase 14 (Homo sapiens) (UniProt Q99558). Briefly: Inhibition of NIK (unknown origin) at 1 uM.
The target in test [7] is T1, Serine/threonine-protein kinase PAK 4. Nature of the test: Inhibition of PAK4 (unknown origin) at 1 uM.
Target sequence in this assay (O96013 whole entry, looked up, the tested form may be a part): as the sequence (O96013 whole entry, the tested form may be a part) above
The target in test [8] is Misshapen-like kinase 1 (Homo sapiens) (UniProt Q8N4C8). Briefly: Inhibition of MINK1 (unknown origin) at 1 uM.
Test [9] deals with T1, Serine/threonine-protein kinase PAK 4. As to conditions: 10 uM.
Target sequence in this assay (O96013 whole entry, looked up, the tested form may be a part): as the sequence (O96013 whole entry, the tested form may be a part) above
Test [10] addresses Mitogen-activated protein kinase kinase kinase 14 (Homo sapiens) (UniProt Q99558). Nature of the test: Inhibition of NIK (unknown origin) at 10 uM.
Test [11] addresses Misshapen-like kinase 1 (Homo sapiens) (UniProt Q8N4C8). Briefly: Inhibition of MINK1 (unknown origin) at 10 uM.
The target of test [12] is Mitogen-activated protein kinase kinase kinase kinase 4 (Homo sapiens) (UniProt O95819). Nature of the test: Inhibition of MAP4K4 (unknown origin) at 10 uM.
Test [13] addresses T2, Tyrosine-protein kinase JAK3 (Homo sapiens). Briefly: Inhibition of JAK3 (unknown origin) at 10 uM.
For test [14], the target named is Mitogen-activated protein kinase kinase kinase kinase 5 (Homo sapiens) (UniProt Q9Y4K4). Nature of the test: Inhibition of KHS1 (unknown origin) at 10 uM.
Test [15] in a line: Cytotoxicity against human MDA-MB-436 cells assessed as reduction in cell viability after 24 to 48 hrs by Celltiter-glo luminescence assay. The test is classed as functional, cell-based. The gist of the method: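 Cells sparsely plated in 96-well plates and allowed to adhere, then given DMSO or compound (0.1, 1, 10, 50 μM) for 24 and 48 h. Metabolically active cells quantified by CellTiter-Glo luminescence. MDA-MB-436 grown in DMEM/10% FBS; MCF10A PIK3CA (one endogenous H1047R allele) in DMEM/F12 with 5% horse serum, insulin, hydrocortisone.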
On the technique in general: ATP-based viability assays read luminescence as a measure of living cells.

Some results are limits rather than exact numbers.

One may read the Ki as the equilibrium dissociation constant of an inhibitor or competing ligand from its target. What is called inhibition is the drop in the measured response relative to a control, in per cent. The IC50 is the midpoint of a concentration-inhibition curve.

Sequence of Mitogen-activated protein kinase kinase kinase kinase 4 (Homo sapiens) (O95819 2-1239 limits assumed): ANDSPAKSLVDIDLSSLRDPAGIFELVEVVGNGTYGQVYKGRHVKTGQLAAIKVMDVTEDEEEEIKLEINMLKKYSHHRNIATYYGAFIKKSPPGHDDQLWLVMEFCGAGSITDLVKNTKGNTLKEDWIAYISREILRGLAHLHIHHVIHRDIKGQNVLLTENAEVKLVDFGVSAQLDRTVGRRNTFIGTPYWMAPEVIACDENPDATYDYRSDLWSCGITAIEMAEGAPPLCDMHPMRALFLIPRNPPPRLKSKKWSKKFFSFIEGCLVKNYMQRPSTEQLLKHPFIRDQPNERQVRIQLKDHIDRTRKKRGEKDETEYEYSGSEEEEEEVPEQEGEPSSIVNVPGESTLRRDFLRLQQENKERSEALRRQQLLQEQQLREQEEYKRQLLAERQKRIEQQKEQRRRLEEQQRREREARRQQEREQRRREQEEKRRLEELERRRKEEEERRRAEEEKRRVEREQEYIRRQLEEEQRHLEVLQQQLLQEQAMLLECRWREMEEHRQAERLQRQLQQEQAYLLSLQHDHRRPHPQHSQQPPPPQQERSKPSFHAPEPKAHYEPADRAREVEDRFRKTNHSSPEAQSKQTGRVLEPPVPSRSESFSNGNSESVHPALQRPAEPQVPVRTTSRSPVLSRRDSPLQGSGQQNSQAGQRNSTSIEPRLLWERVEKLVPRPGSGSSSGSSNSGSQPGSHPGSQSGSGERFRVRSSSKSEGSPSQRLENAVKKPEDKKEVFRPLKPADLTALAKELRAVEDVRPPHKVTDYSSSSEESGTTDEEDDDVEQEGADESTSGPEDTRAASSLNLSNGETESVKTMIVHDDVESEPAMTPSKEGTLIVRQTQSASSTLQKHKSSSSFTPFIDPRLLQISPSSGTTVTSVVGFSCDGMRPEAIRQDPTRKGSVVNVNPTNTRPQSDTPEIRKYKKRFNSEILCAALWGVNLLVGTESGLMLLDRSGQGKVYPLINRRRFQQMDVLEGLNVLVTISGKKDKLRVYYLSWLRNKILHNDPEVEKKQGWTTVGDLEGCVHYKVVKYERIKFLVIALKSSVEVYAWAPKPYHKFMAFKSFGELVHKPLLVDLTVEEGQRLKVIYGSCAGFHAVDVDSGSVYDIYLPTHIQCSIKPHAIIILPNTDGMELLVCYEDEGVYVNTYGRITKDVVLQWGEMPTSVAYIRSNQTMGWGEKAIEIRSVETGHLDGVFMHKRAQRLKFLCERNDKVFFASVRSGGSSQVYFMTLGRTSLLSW
Sequence of Serine/threonine-protein kinase PAK 1 (Q13153 whole entry, the tested form may be a part): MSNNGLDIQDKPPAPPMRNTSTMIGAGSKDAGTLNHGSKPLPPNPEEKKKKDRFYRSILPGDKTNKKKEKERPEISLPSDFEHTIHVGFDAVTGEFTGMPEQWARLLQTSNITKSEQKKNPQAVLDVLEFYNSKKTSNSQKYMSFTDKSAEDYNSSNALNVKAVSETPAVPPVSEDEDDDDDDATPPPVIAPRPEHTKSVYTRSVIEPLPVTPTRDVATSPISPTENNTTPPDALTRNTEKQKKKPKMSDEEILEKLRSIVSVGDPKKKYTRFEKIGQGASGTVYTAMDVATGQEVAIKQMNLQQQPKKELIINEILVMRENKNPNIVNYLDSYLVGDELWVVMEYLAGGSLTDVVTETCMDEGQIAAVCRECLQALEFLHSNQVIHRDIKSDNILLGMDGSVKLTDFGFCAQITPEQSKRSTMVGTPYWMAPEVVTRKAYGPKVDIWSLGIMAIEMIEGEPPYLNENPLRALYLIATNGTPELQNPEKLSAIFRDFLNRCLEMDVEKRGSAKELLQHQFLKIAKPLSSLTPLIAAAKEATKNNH
Sequence of Misshapen-like kinase 1 (Homo sapiens) (Q8N4C8 whole entry, looked up): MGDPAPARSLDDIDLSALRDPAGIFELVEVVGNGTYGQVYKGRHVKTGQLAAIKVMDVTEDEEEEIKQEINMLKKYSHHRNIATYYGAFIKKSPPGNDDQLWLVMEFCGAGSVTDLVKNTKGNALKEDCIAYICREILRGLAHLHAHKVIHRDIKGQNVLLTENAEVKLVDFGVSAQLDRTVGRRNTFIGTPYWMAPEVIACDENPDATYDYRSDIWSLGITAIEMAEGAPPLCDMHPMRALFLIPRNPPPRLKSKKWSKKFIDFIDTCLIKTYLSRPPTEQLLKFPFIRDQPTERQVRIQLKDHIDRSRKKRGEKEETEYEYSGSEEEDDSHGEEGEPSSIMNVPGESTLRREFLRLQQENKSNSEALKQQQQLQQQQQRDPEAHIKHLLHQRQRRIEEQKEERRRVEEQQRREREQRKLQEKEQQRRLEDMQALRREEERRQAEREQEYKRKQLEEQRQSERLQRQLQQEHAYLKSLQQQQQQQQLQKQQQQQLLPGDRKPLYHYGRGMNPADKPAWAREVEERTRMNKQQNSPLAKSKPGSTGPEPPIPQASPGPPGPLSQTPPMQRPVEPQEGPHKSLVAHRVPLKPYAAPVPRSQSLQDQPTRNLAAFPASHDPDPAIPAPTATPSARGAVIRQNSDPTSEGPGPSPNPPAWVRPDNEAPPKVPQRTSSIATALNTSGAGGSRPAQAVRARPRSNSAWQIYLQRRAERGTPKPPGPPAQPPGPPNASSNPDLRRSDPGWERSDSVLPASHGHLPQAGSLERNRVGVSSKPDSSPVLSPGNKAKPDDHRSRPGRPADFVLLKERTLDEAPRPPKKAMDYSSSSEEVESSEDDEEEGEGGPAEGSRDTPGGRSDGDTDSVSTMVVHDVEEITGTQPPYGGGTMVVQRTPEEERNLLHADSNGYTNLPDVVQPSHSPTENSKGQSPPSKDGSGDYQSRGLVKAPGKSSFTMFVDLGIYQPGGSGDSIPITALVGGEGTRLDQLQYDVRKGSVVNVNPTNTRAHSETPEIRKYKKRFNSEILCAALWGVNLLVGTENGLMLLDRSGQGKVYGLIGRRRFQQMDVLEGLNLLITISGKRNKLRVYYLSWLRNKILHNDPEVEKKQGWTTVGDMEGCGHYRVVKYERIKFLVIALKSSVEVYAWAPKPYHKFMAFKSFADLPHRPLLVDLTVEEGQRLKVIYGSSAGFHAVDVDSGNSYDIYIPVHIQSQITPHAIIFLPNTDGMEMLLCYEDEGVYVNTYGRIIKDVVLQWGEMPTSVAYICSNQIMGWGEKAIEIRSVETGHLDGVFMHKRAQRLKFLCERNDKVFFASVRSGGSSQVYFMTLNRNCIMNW
Sequence of Mitogen-activated protein kinase kinase kinase kinase 5 (Homo sapiens) (Q9Y4K4 whole entry, looked up): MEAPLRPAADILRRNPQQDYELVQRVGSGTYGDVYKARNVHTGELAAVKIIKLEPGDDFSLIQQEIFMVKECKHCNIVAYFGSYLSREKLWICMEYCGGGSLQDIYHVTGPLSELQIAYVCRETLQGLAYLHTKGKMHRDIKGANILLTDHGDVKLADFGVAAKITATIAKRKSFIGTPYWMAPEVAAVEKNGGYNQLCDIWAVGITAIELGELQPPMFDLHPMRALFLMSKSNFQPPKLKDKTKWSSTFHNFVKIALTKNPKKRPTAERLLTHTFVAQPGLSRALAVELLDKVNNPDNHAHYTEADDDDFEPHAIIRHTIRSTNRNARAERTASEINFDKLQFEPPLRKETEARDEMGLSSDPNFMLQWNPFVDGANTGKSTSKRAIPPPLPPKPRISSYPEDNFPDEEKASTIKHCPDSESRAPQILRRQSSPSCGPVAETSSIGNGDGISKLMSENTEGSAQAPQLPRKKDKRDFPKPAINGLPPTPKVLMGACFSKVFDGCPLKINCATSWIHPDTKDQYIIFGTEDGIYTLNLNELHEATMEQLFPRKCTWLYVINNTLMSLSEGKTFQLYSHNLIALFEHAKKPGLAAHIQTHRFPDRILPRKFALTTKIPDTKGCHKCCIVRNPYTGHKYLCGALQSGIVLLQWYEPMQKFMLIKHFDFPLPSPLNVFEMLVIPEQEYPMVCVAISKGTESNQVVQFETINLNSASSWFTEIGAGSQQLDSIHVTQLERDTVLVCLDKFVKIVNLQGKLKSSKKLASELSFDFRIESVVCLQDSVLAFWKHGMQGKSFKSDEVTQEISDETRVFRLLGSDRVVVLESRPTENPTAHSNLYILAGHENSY

As to `CC(C)(O)C#Cc1ccc2cnn(-c3ccnc(N)n3)c2c1`, the figures for the Ki in [1] and in test [2] were over 4500 nM and 120 nM, respectively.

With `Cc1nc2ccc(C#CC(C)(C)O)cc2n1-c1ncnc(N)n1`, the Ki in [1] turned out to be 15300 nM; in [2] it was 500 nM. For the same compound, the inhibition in test [3] is 2%; in [4], 31%; in test [5], 81%; in test [6] it was 68%; in test [7] it was 34%; in test [8], 27%.

Regarding `Cc1nc2ccc(C#CC(C)(O)CC3CC3)cc2n1-c1ncnc(N)n1` (racemic), the figures for the Ki in test [1] and in [2] were over 4500 nM and 670 nM, respectively.

Turning to `Cc1nc2ccc(C#C[C@@](C)(O)c3nccs3)cc2n1-c1ncnc(N)n1`, the figures for the Ki in test [1] and in test [2] were over 4500 nM and 600 nM, respectively.

Regarding `Cc1nc2ccc(C#CC(C)(O)c3ncccn3)cc2n1-c1ncnc(N)n1` (racemic), the values for the inhibition constant Ki in test [1] and in test [2] were over 4500 nM and over 2900 nM, respectively.

With `Cc1nc2ccc(C#CC3(O)COC3)cc2n1-c1ncnc(N)n1`, the results for the Ki in [1] and in test [2] were over 4500 nM and over 2900 nM, respectively.

`CC(C)(O)C#Cc1ccc2cnn(-c3cc(N)ncn3)c2c1`: the figures for the Ki in test [1] and in [2] were over 4500 nM and 1300 nM, respectively.

As to `Cc1nc2ccc(C#CC(C)(O)CO)cc2n1-c1ncnc(N)n1` (racemic), the Ki is over 4500 nM in [1] and over 2900 nM in test [2].

On to `COCCNc1nc2ccc(C#CC(C)(C)O)cc2n1-c1ccnc(N)n1`, for which the Ki in test [1] is over 4500 nM; in test [2], 140 nM. For the same compound, the inhibition in [9] worked out at 97%; in [10], 84%; in [11], 32%; in test [12] it was 40%; in test [13], 31%; in [14] it was 88%.

In the case of `Cc1nc2ccc(C#CC3(O)CCCOC3)cc2n1-c1ncnc(N)n1` (racemic), the Ki in test [1] was over 4500 nM; in test [2], over 2900 nM.

For `Cc1nc(Nc2n[nH]c3c2CN(C(=O)N[C@H](CN(C)C)c2ccccc2)C3(C)C)c2sccc2n1` [PF-03758309], in test [15], the IC50 is 0.79 nM.

With `Cc1cc([C@](C)(O)C#Cc2ccc3nc(C)n(-c4ncnc(N)n4)c3c2)no1`, the values for the Ki in test [1] and in test [2] were over 4500 nM and 32 nM, respectively.

For `Cc1nc2ccc(C#CC(C)(C)CO)cc2n1-c1ncnc(N)n1`, the values for the Ki in test [1] and in [2] were over 4500 nM and over 2900 nM, respectively.

Consider `Cc1nc2ccc(C#C[C@@]3(O)C[C@@H]4CC[C@H]3C4)cc2n1-c1ncnc(N)n1` (racemic), for which the figures for the Ki in [1] and in test [2] were over 4500 nM and 190 nM, respectively.

With `CCNc1nc2ccc(C#CC(C)(C)O)cc2n1-c1ncnc(N)n1`, the inhibitory constant (Ki) in test [1] was over 4500 nM; in [2] it was 60 nM.

Consider `Cc1nc2ccc(C#CC3(O)CCCCC3)cc2n1-c1ncnc(N)n1`, for which the inhibition is -2% in test [3]; 4% in [4]; 44% in test [5]; 56% in test [6]; 91% in [7]; 6% in test [8]. Further, in test [2], the inhibition constant Ki turned out to be 68 nM.
